Laboratory results published in ChEMBL document CHEMBL5674883, “The Heterochromatin Landscape in Migrating Cells and the Importance of H3K27me3 for Associated Transcriptome Alterations” (Cells, 2018).

Assays:
Type in all cases: cell-based
[1] = biological target: T1, RNA polymerase II (Mus musculus) (UniProt P08775+Q8CFI7+P97760+A0A3Q4L2S8+Q80UW8+P61219+P62488+Q923G2+P60898+O08740+Q63871+P62876); assay: Inhibition of RNA polymerase II in mouse B16-F1 migrating cells assessed as fold change in Pgp-RNA stability at 0.1 mM measured by […] analysis relative to control cells
[2] = biological target: T1, RNA polymerase II (Mus musculus); assay: Inhibition of RNA polymerase II in mouse B16-F1 migrating cells assessed as fold change in Trappc8-RNA stability at 0.1 mM measured by […] analysis relative to control cells
[3] = biological target: T1, RNA polymerase II (Mus musculus); assay: Inhibition of RNA polymerase II in mouse B16-F1 migrating cells assessed as fold change in Nrp1-RNA stability at 0.1 mM measured by […] analysis relative to control cells
[4] = biological target: T1, RNA polymerase II (Mus musculus); assay: Inhibition of RNA polymerase II in mouse B16-F1 migrating cells assessed as fold change in Zfp280c-RNA stability at 0.1 mM measured by […] analysis relative to control cells
[5] = biological target: T1, RNA polymerase II (Mus musculus); assay: Inhibition of RNA polymerase II in mouse B16-F1 migrating cells assessed as fold change in Fosb-RNA stability at 0.1 mM measured by ChIP-seq analysis relative to control cells
[6] = biological target: T1, RNA polymerase II (Mus musculus); assay: Inhibition of RNA polymerase II in mouse B16-F1 migrating cells assessed as fold change in Rpl27-RNA stability at 0.1 mM measured by […] analysis relative to control cells
[7] = biological target: T1, RNA polymerase II (Mus musculus); assay: Inhibition of RNA polymerase II in mouse B16-F1 migrating cells assessed as fold change in Cdk5rap3-RNA stability at 0.1 mM measured by […] analysis relative to control cells
Outline: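 Mouse B16-F1 melanoma cells grown to confluence on fibronectin in DMEM/10% FCS at 37 °C, 7% CO2. Migration induced by multiple scratches and 3 h incubation; unscratched controls. DRB 0.1 mM added 3 h before lysis. RNA from poly A-selected mRNA was sequenced (RNA-seq, three replicates per DRB group). Fold change computed for DRB-treated migrating vs DRB-treated control cells; cutoffs fold change >1.3, FDR <0.05.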

[8] = biological target: T1, RNA polymerase II (Mus musculus); assay: Inhibition of RNA polymerase II in mouse B16-F1 migrating cells assessed as fold change in Alg2-RNA stability at 0.1 mM measured by […] analysis relative to control cells
[9] = biological target: T1, RNA polymerase II (Mus musculus); assay: Inhibition of RNA polymerase II in mouse B16-F1 migrating cells assessed as fold change in Zfp367-RNA stability at 0.1 mM measured by […] analysis relative to control cells
[10] = biological target: Histone-lysine N-methyltransferase EZH2 (Mus musculus) (UniProt Q61188); assay: Inhibition of EZH2 in mouse B16-F1 migrating cells assessed as fold change in H3K27me3-buffered regulated Vegfc-mRNA expression at 3 uM measured by […] analysis relative to control cells
Histone-lysine N-methyltransferase EZH2 (Mus musculus), sequence (Q61188 whole entry): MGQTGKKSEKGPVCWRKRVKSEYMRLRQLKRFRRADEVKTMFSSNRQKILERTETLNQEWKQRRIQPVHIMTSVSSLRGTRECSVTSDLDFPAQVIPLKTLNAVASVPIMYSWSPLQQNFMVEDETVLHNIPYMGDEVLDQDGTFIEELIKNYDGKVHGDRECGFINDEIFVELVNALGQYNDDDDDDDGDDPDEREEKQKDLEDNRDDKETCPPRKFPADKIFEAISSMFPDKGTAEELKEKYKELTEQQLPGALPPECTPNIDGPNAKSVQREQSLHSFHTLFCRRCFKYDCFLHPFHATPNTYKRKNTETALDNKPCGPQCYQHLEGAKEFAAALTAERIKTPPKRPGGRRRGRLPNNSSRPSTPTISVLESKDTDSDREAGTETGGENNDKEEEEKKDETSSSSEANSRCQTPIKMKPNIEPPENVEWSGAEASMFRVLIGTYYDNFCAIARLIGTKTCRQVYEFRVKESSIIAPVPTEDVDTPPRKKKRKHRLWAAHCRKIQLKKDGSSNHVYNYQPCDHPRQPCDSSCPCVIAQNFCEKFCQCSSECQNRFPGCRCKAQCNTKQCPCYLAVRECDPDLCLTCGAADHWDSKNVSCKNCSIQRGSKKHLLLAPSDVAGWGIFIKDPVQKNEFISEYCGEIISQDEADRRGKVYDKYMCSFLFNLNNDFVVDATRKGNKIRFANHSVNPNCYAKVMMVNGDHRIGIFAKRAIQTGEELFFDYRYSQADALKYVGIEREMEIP
Outline: (§1)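 Confluent B16-F1 cells on fibronectin-coated plates were scratched at multiple sites, washed once with DMEM and left to migrate 3 h in growth medium (37 °C, 7% CO2); unscratched cells served as control. GSK343 (3 µM) was added 3 h before lysis. Poly A mRNA was sequenced (RNA-seq), with 5 replicates for untreated and 3 for treated cells. Differential expression was called by linear model with batch correction, at FDR <0.05 and fold change ≥1.3.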

[11] = biological target: Histone-lysine N-methyltransferase EZH2 (Mus musculus) (UniProt Q61188); assay: Inhibition of EZH2 in mouse B16-F1 migrating cells assessed as fold change in H3K27me3-buffered regulated Cmpk2-mRNA expression at 3 uM measured by ChIP-seq analysis relative to control cells
Outline: (§2)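 Confluent B16-F1 cells on fibronectin-coated plates, cultured at 37 °C and 7% CO2, were scratched at multiple sites to induce migration. They were then held 3 h in growth medium containing 3 µM GSK343, with the inhibitor added 3 h before lysis. Unscratched cells served as controls. Poly A mRNA was analysed by RNA-seq (n=3 GSK343, n=5 controls). Linear models removed batch effects, and buffered genes were those altered only under GSK343 (FDR <0.05, fold change >1.3).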

[12] = biological target: Histone-lysine N-methyltransferase EZH2 (Mus musculus) (UniProt Q61188); assay: Inhibition of EZH2 in mouse B16-F1 migrating cells assessed as fold change in H3K27me3-buffered regulated Foxa1-mRNA expression at 3 uM measured by […] analysis relative to control cells; outline: as §2
[13] = biological target: Histone-lysine N-methyltransferase EZH2 (Mus musculus) (UniProt Q61188); assay: Inhibition of EZH2 in mouse B16-F1 migrating cells assessed as fold change in H3K27me3-independent regulated Cntnap1-mRNA expression at 3 uM measured by […] analysis relative to control cells; outline: as §1
[14] = biological target: Histone-lysine N-methyltransferase EZH2 (Mus musculus) (UniProt Q61188); assay: Inhibition of EZH2 in mouse B16-F1 migrating cells assessed as fold change in H3K27me3-buffered regulated Rap2a-mRNA expression at 3 uM measured by […] analysis relative to control cells; outline: as §2
[15] = biological target: Histone-lysine N-methyltransferase EZH2 (Mus musculus) (UniProt Q61188); assay: Inhibition of EZH2 in mouse B16-F1 migrating cells assessed as fold change in H3K27me3-independent regulated Hells-mRNA expression at 3 uM measured by […] analysis relative to control cells; outline: as §1
[16] = biological target: Histone-lysine N-methyltransferase EZH2 (Mus musculus) (UniProt Q61188); assay: Inhibition of EZH2 in mouse B16-F1 migrating cells assessed as fold change in H3K27me3-buffered regulated Ptp4a1-mRNA expression at 3 uM measured by […] analysis relative to control cells; outline: as §2
[17] = biological target: Histone-lysine N-methyltransferase EZH2 (Mus musculus) (UniProt Q61188); assay: Inhibition of EZH2 in mouse B16-F1 migrating cells assessed as fold change in H3K27me3-dependent regulated Mir22hg-mRNA expression at 3 uM measured by […] analysis relative to control cells; outline: as §1
[18] = biological target: Histone-lysine N-methyltransferase EZH2 (Mus musculus) (UniProt Q61188); assay: Inhibition of EZH2 in mouse B16-F1 migrating cells assessed as fold change in H3K27me3-buffered regulated Mef2d-mRNA expression at 3 uM measured by […] analysis relative to control cells; outline: as §2
[19] = biological target: Histone-lysine N-methyltransferase EZH2 (Mus musculus) (UniProt Q61188); assay: Inhibition of EZH2 in mouse B16-F1 migrating cells assessed as fold change in H3K27me3-buffered regulated Rhbdf2-mRNA expression at 3 uM measured by […] analysis relative to control cells; outline: as §2
[20] = biological target: Histone-lysine N-methyltransferase EZH2 (Mus musculus) (UniProt Q61188); assay: Inhibition of EZH2 in mouse B16-F1 migrating cells assessed as fold change in H3K27me3-independent regulated Coq10b-mRNA expression at 3 uM measured by […] analysis relative to control cells; outline: as §1
[21] = biological target: Histone-lysine N-methyltransferase EZH2 (Mus musculus) (UniProt Q61188); assay: Inhibition of EZH2 in mouse B16-F1 migrating cells assessed as fold change in H3K27me3-buffered regulated Map3k20-mRNA expression at 3 uM measured by ChIP-seq analysis relative to control cells; outline: as §2
[22] = biological target: Histone-lysine N-methyltransferase EZH2 (Mus musculus) (UniProt Q61188); assay: Inhibition of EZH2 in mouse B16-F1 migrating cells assessed as fold change in H3K27me3-buffered regulated Aldoa-mRNA expression at 3 uM measured by […] analysis relative to control cells; outline: as §2
[23] = biological target: Histone-lysine N-methyltransferase EZH2 (Mus musculus) (UniProt Q61188); assay: Inhibition of EZH2 in mouse B16-F1 migrating cells assessed as fold change in H3K27me3-independent regulated Nr4a3-mRNA expression at 3 uM measured by ChIP-seq analysis relative to control cells; outline: as §1
[24] = biological target: Histone-lysine N-methyltransferase EZH2 (Mus musculus) (UniProt Q61188); assay: Inhibition of EZH2 in mouse B16-F1 migrating cells assessed as fold change in H3K27me3-buffered regulated Synm-mRNA expression at 3 uM measured by […] analysis relative to control cells; outline: as §1

Structure (SMILES): OC[C@H]1O[C@@H](n2cnc3cc(Cl)c(Cl)cc32)[C@H](O)[C@@H]1O
- log2FC [1]: 0.82
- log2FC [2]: -0.62
- log2FC [3]: -0.73
- log2FC [4]: -0.98
- log2FC [5]: 2.03
- log2FC [6]: 0.51
- log2FC [7]: 0.49
- log2FC [8]: 0.52
- log2FC [9]: -0.87

Structure (SMILES): CCCc1cc(C)[nH]c(=O)c1CNC(=O)c1cc(-c2ccnc(N3CCN(C)CC3)c2)cc2c1cnn2C(C)C
- log2FC [10]: -0.44
- log2FC [11]: -0.46
- log2FC [12]: -0.77
- log2FC [13]: -0.76
- log2FC [14]: 0.56
- log2FC [15]: -0.45
- log2FC [16]: 0.38
- log2FC [17]: 0.05
- log2FC [18]: 0.41
- log2FC [19]: -0.57
- log2FC [20]: 0.56
- log2FC [21]: -0.41
- log2FC [22]: 0.42
- log2FC [23]: 0.74
- log2FC [24]: 1.06
